Source: ChEMBL document CHEMBL3102757, “Synthesis and evaluation of the antiparasitic activity of bis-(arylmethylidene) cycloalkanones” (Eur J Med Chem, 2014)
Calls of active or inactive are those of the source. No cut-off for these calls is given here.

What was measured:
Trypanosoma cruzi = assay: Trypanocidal activity against Trypanosoma cruzi Tulahuen amastigotes infected in mouse L929 cells assessed as parasite growth inhibition after 7 days by beta-galactosidase assay; format: functional, organism-based; conditions: L929, 168 h
Procedure, shortened: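 L-929 fibroblasts (4.0×10^3/well) infected with β-galactosidase-expressing Tulahuen trypomastigotes (4.0×10^4/well) for 2 h, then washed. Compounds added at 48 h, in tetraplicate, RPMI without phenol red plus 10% FBS. After 7 days, chlorophenol red β-D-galactopyranoside (100 µM) and 0.1% Nonidet P-40 added overnight at 37 °C. Read at 570 nm as % growth inhibition. Benznidazole control.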

[1] = Cytotoxicity against mouse L929 cells after 96 hrs by Alamar blue assay; format: cell-based
Procedure, shortened: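 L-929 fibroblasts seeded at 4.0×10^3 per well, same culture timing as the infection assay, exposed to rising concentrations for 96 h in tetraplicate. alamarBlue added, absorbance at 570 and 600 nm after 4–6 h. Viability as % reduction versus untreated cells. CC50 by linear interpolation.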

[2] = Selectivity index, ratio of CC50 for mouse L929 cells to IC50 for Trypanosoma cruzi Tulahuen amastigotes; format: functional
Procedure, shortened: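 Ratio of L-929 CC50 (alamarBlue, 96 h) to amastigote IC50 from the β-galactosidase infection assay.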

[3] = Selectivity index, ratio of CC50 for mouse peritoneal macrophages to IC50 for Leishmania amazonensis IFLA/BR/1967/PH-8 promastigotes; format: functional
Procedure, shortened: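 Ratio of peritoneal macrophage CC50 (MTT, 24 h) to promastigote IC50 (MTT, 48 h).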

Leishmania amazonensis = assay: Antileishmanial activity against Leishmania amazonensis IFLA/BR/1967/PH-8 promastigotes assessed as parasite growth inhibition after 48 hrs by MTT assay; conditions: IFLA/BR/1967/PH-8, 48 h
Trypanothione reductase = Trypanothione reductase (Trypanosoma cruzi, UniProt P28593); assay: Inhibition of Trypanosoma cruzi trypanothione reductase expressed in Escherichia coli BL21(DE3) assessed as reduction of oxidized trypanothione preincubated for 30 mins measured for 30 mins by spectrophotometric analysis
[4] = target: T1, Glutathione reductase, mitochondrial (Homo sapiens, UniProt P00390); assay: Inhibition of human recombinant glutathione reductase using glutathione as substrate preincubated for 30 mins by colorimetric assay
T1 sequence (P00390 whole entry): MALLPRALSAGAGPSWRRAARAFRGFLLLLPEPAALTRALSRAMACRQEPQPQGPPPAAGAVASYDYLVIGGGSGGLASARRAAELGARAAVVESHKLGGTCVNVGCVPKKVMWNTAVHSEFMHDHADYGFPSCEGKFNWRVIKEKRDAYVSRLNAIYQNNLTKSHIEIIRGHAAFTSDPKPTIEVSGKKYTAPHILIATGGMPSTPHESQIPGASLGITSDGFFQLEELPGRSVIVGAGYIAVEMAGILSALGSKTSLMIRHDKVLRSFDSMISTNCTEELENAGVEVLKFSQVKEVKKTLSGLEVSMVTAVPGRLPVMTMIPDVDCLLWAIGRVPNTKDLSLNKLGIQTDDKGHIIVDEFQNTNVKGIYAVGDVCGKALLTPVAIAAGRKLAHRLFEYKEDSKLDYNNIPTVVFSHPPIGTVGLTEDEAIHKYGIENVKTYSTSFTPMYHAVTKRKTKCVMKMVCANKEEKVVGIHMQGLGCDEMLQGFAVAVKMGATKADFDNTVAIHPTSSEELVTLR
Procedure, shortened: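 Recombinant human glutathione reductase (10 mU) in 100 mM potassium phosphate pH 7.0, 1 mM EDTA, 400 µM NADPH. Pre-incubated with compound 30 min at 27 °C. Started with oxidized glutathione (10 µL of 1 mM stock). […] Carmustine positive control.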

[5] = Cytotoxicity against mouse peritoneal macrophages after 24 hrs by MTT assay; format: cell-based, Peritoneal macrophage cell
Procedure, shortened: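 Murine peritoneal macrophages (5×10^5) cultured 24 h with a range of compound concentrations. Viability read by MTT, given as % lysis relative to cultures treated with amphotericin B (1 µg/mL).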

[6] = target: Cruzipain (Trypanosoma cruzi) (UniProt P25779); assay: Inhibition of Trypanosoma cruzi recombinant cruzaine using Z-FR-AMC as substrate at 100 uM preincubated for 10 mins measured for 5 mins by spectrophotometric analysis in presence of triton relative to DMSO-treated control
Procedure, shortened: (§1)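 Fluorescence at ex 340/em 440 nm followed 5 min. Compounds screened at 100 µM. The main screen used 0.01% Triton without pre-incubation. Checks used 0.1% or no Triton and a 10-min pre-incubation. Triplicates, activity versus DMSO control.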

[7] = target: Cruzipain (Trypanosoma cruzi) (UniProt P25779); assay: Inhibition of Trypanosoma cruzi recombinant cruzaine using Z-FR-AMC as substrate at 100 uM preincubated for 10 mins measured for 5 mins by spectrophotometric analysis relative to DMSO-treated control; procedure, shortened: as §1

Cruzipain (Trypanosoma cruzi), sequence (P25779 123-467 limits assumed): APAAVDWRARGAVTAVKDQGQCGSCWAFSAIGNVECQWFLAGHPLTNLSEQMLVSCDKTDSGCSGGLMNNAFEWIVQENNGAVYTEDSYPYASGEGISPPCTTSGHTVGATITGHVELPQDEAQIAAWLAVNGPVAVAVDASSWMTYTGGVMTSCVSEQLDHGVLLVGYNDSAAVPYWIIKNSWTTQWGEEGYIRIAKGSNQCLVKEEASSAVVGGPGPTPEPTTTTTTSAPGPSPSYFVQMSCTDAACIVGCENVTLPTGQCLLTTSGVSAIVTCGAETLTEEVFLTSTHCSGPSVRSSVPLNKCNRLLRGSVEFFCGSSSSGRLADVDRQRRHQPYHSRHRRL
Trypanothione reductase, sequence (P28593 whole entry): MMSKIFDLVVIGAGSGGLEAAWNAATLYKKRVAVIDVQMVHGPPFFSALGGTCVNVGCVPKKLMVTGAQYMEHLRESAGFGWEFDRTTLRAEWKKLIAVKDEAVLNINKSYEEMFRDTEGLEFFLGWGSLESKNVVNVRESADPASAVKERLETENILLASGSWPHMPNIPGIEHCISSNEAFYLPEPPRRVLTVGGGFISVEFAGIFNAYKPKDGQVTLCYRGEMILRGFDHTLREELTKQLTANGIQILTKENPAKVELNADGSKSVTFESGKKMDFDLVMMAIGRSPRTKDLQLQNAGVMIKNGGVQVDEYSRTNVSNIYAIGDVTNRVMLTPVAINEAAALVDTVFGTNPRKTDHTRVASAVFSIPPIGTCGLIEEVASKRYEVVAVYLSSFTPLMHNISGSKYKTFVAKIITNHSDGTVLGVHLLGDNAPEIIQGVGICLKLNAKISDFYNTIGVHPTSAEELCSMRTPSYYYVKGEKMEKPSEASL

Row | Structure (SMILES) | IC50 (Trypanosoma cruzi) | CC50 at 96 h [1] | Ratio CC50/IC50 [2] | Ratio CC50/IC50 [3] | IC50 (Leishmania amazonensis) | IC50 (Trypanothione reductase) | IC50 [4] | CC50 at 24 h [5] | inhibition [6] | inhibition [7]
1 | O=C1/C(=C/c2ccnc3ccccc23)CC/C1=C\c1ccnc2ccccc12 | 7 µM | 25.3 µM | 3.6 | 0.8 | 4.9 µM | > 100 µM | > 100 µM | 3.7 µM |  | 
2 | O=C1/C(=C/c2ccc[nH]2)CCC/C1=C\c1ccc[nH]1 | 249 µM | 375 µM | 1.5 | 15.7 | 5.3 µM | > 100 µM | > 100 µM | 83.2 µM |  | 
3 | O=C1/C(=C/c2ccc(Cn3cc(-c4ccccc4)nn3)cc2)CC/C1=C\c1ccc(Cn2cc(-c3ccccc3)nn2)cc1 | > 250 µM |  |  |  |  | > 100 µM | > 100 µM |  |  | 
4 | O=C1/C(=C/c2ccccc2)CCC/C1=C\c1ccccc1 [2,6-DIBENZYLIDENECYCLOHEXANONE] | > 250 µM |  |  | 6 | 8.4 µM | 45.8 µM | > 100 µM | 50.6 µM | inactive | 31%
5 | O=C1/C(=C/c2cccc3cnccc23)CC/C1=C\c1cccc2cnccc12 | 31.3 µM | 500 µM | 16 | 23.8 | 0.9 µM | > 100 µM | > 100 µM | 21.4 µM |  | 
6 | Cc1ccc(/C=C2\CC/C(=C\c3ccc(C)cc3)C2=O)cc1 | > 250 µM |  |  | 0.7 | 52.6 µM | > 100 µM | > 100 µM | 39.4 µM |  | 
7 | CN(C)c1ccc(/C=C2\CCC/C(=C\c3ccc(N(C)C)cc3)C2=O)cc1 | > 250 µM |  |  | 1.1 | 18.6 µM | > 100 µM | > 100 µM | 20.8 µM |  | 
8 | O=C1/C(=C/c2cccc3cnccc23)CCC/C1=C\c1cccc2cnccc12 | 68.7 µM | 188 µM | 2.7 | 9.3 | 8.4 µM | > 100 µM | > 100 µM | 78.1 µM | inactive | 19%
9 | [N-]=[N+]=NCc1ccc(/C=C2\CC/C(=C\c3ccc(CN=[N+]=[N-])cc3)C2=O)cc1 | > 250 µM |  |  |  |  | > 100 µM | 228 µM |  |  | 
10 | O=C1/C(=C/c2ccnc3ccccc23)CCC/C1=C\c1ccnc2ccccc12 | > 250 µM |  |  | 1 | 0.6 µM | > 100 µM | > 100 µM | 0.6 µM | inactive | 42%
11 | O=C(Cn1ccnc1[N+](=O)[O-])NCc1ccccc1 [BENZNIDAZOLE] |  | > 1000 µM | >262 |  |  |  |  |  |  | 
12 | O=C1/C(=C/c2ccc([N+](=O)[O-])cc2)CC/C1=C\c1ccc([N+](=O)[O-])cc1 | > 250 µM |  |  |  |  | > 100 µM | > 100 µM |  | inactive | 35%
13 | O=NN(CCCl)C(=O)NCCCl [CARMUSTINE] |  |  |  |  |  |  | 8.1 µM |  |  | 
14 | C[C@@H]1[C@H](O)[C@@H](C)/C=C/C=C/C=C/C=C/C=C/C=C/C=C/[C@H](O[C@@H]2O[C@H](C)[C@@H](O)[C@H](N)[C@@H]2O)C[C@@H]2O[C@](O)(C[C@@H](O)C[C@@H](O)[C@H](O)CC[C@@H](O)C[C@@H](O)CC(=O)O[C@H]1C)C[C@H](O)[C@H]2C(=O)O [AMPHOTERICIN B] |  |  |  | 8.8 | 0.08 µM |  |  | 0.7 µM |  | 
15 | O=C1/C(=C/c2ccc(Cn3cc(CCO)nn3)cc2)CC/C1=C\c1ccc(Cn2cc(CCO)nn2)cc1 | > 250 µM |  |  | 1.2 | 50.9 µM | > 100 µM | > 100 µM | 60.4 µM | inactive | 16%
16 | O=C1/C(=C/c2ccccc2)CC/C1=C\c1ccccc1 | 73 µM | 375 µM | 5.1 | 1.6 | 46.6 µM | > 100 µM | > 100 µM | 76.2 µM |  | 
17 | O=C1/C(=C/c2ccncc2)CCC/C1=C\c1ccncc1 | > 250 µM |  |  | 19.9 | 1.2 µM | 14.7 µM | > 100 µM | 23.9 µM | inactive | 66%
18 | CN(C)c1ccc(/C=C2\CC/C(=C\c3ccc(N(C)C)cc3)C2=O)cc1 | > 250 µM |  |  | 0.4 | 44.1 µM | > 100 µM | > 100 µM | 17.6 µM |  | 
19 | Cc1ccc(/C=C2\CCC/C(=C\c3ccc(C)cc3)C2=O)cc1 | 230 µM | 250 µM | 1.1 | 0.2 | 110 µM | > 100 µM | > 100 µM | 19.7 µM | inactive | 32%
20 | O=C1/C(=C/c2ccc[nH]2)CC/C1=C\c1ccc[nH]1 | > 250 µM |  |  | 3.8 | 14.7 µM | > 100 µM | > 100 µM | 55.8 µM |  | 
21 | O=C1/C(=C/c2ccncc2)CC/C1=C\c1ccncc1 | > 250 µM |  |  |  |  | > 100 µM | > 100 µM |  | inactive | 23%
